# Screening results deposited in PubChem by Johns Hopkins Ion Channel Center.
# MrgX1 ag: agonists of human MrgX1 receptor, primary screen, HEK293 cells, Fluo-4 calcium flux. Fluo-4 calcium fluorescence, agonist mode; hits give high values. 0.44% of 310,000 active. B-score at 10 µM. Mas-related G-protein coupled receptor member X1 (Homo sapiens), Q96LB2;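 active = calcium response B-score plate-corrected fluorescence ratio at least 3 library SD, with starting fluorescence B-score inside 5 SD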
# Target sequence (Q96LB2 whole entry, looked up): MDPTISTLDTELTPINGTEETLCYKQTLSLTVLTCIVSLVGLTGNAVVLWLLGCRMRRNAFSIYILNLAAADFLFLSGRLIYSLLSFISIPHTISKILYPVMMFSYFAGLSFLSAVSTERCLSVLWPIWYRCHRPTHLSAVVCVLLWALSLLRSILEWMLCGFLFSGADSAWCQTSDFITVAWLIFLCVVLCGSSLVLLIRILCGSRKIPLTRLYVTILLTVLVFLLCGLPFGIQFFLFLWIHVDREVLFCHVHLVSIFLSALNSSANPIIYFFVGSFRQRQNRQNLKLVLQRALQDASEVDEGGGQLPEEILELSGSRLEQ
#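 Material: MrgX1-expressing HEK293 cells / Dosing: compound as first of three additions / Incubation: overnight seeding, then 1 h dark dye loading / Signal: Fluo-4 NW calcium fluorescence / Evaluation: B-scored fluorescence response ratio / Benchmarks: positive and negative control wells on each plate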
# MrgX1 antag: antagonists of human MrgX1 receptor, primary screen, HEK293 cells, Fluo-4 calcium flux; Mas-related G-protein coupled receptor member X1 (Homo sapiens), Q96LB2; BAM8-22 antagonism; hits give low values; B-score at 10 µM; 1.3% of 310,000 active; AID 588676, 2011;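 active = calcium-response B-score plate-corrected more than 3 library SD below zero, starting fluorescence within 5 deviations, no agonist response on first addition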;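 note: peak minus trough fluorescence over baseline after final BAM8-22 challenge near maximal dose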
# RGS4 inh: RGS4 inhibitors, primary screen, cell-based, HEK293 M3R inducible RGS4, calcium flux; Fluo-4 calcium flux; hits give high values; triggered by carbachol at its EC20; B-score at 10 µM; Regulator of G-protein signaling 4 (Homo sapiens), P49798; AID 463165, 2010; 0.45% of 310,000 active;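 active = B-score, a plate-corrected calcium signal, over three deviations above library mean, with baseline fluorescence within five deviations of library mean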;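 note: RGS4 expression induced by doxycycline in cells with stable M3 receptor; B-score is computed from the integrated fluorescence ratio over baseline after carbachol; higher B-score means a larger calcium signal and so more RGS4 inhibition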
# Target sequence (P49798 whole entry, looked up): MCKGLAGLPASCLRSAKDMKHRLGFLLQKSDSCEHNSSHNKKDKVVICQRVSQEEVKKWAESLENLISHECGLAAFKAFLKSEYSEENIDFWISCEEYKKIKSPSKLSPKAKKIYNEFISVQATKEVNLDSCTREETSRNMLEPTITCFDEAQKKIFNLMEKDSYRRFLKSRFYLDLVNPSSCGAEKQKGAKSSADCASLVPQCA
# RGS4 act: RGS4 potentiators or activators, primary screen, cell-based, HEK293 M3R inducible RGS4, calcium flux | carbachol calcium flux Fluo4; hits give low values | B-score at 10 µM | 0.92% of 310,000 active | AID 463111, 2010;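 active = B-score of the integrated calcium signal more than 4 SD below the library mean, with starting fluorescence not abnormally high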;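 note: negative B-score means reduced calcium response which marks RGS4 activation or potentiation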
#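 Test system: HEK293 cells with stable M3R and inducible RGS4; also added: carbachol at ECmax as muscarinic agonist stimulus; schedule: dye loading 30 min 37 °C, buffer rest 30 min RT; technique: kinetic calcium fluorescence imaging with Fluo4-AM dye, 2 µM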
# MrgX1 allo act: positive allosteric modulators of MrgX1, primary screen, HEK293 cells, Fluo-4 calcium flux; FDSS; hits give high values; 0.63% of 310,000 active; B-score at 10 µM; Mas-related G-protein coupled receptor member X1 (Homo sapiens), Q96LB2;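 active = plate-corrected calcium response at least 3 library SD above typical, normal starting fluorescence, not activating the receptor alone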;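 note: compound read alongside a low EC10 to EC30 dose of BAM8-22 agonist; peak minus trough fluorescence over baseline measured at the second addition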
# A number is an active result; – = inactive; · = no result given. Sampled rows, rich in hits. Any-hit rate of the full collection: about 3.5%.
SMILES,MrgX1 ag,MrgX1 antag,RGS4 inh,RGS4 act,MrgX1 allo act
CCOC(=O)c1cnc2c(C)c(C)ccc2c1NCCN1CCOCC1,·,·,–,–,·
CCOC(=O)CN(C)C(=O)CCc1nnc(-c2ccc(-c3ccccc3)cc2)o1,–,–,–,–,–
Cc1ccc(-n2cc(CN3CCCN(C=O)CC3)c(-c3ccc(F)cc3)n2)cc1,–,–,–,–,10.6
COc1ccc(OC)c(C2C(C#N)=C(N)Oc3c2c(C)nn3-c2ccc(C)cc2)c1 (configuration not stated),–,–,–,–,–
COc1ccc(S(=O)(=O)N2CCN(Cc3cc(OC)c(OC)c(OC)c3)CC2)cc1,–,–,–,–,–
CCCCCCCCNC(=O)/C(C#N)=C/c1ccccc1[N+](=O)[O-],–,–,–,-7.9,–
Cc1ccc(Nc2ccc(S(=O)(=O)N3CCOCC3)cc2[N+](=O)[O-])cc1C,–,-9.2,–,–,–
COc1cccc(CN(C)C(=O)c2cc(-c3cccs3)nc3ccccc23)c1,–,–,–,-9.1,–
COc1ccc(NC(=O)CSc2ncc(-c3ccc(F)cc3)n2Cc2ccco2)cc1,–,–,–,–,–
Cc1nc(CS(=O)c2ccc(Cl)cc2)cc(NCc2ccc(Cl)cc2Cl)n1 (configuration not stated),–,–,–,–,–
Cc1cc(=O)oc2cc(OCC(=O)OCC(=O)Nc3c(C)n(C)n(-c4ccccc4)c3=O)ccc12,–,-8.79,–,–,–
CCCCN(CC)S(=O)(=O)c1ccc(C(=O)Nc2nnc(-c3cccs3)o2)cc1,33,–,–,–,–
COc1ccc(-c2ccc(/C=C3/C(=N)N4C(C)=CSC4=NC3=O)o2)c([N+](=O)[O-])c1,29,–,–,–,–
CCOc1ccc(Nc2nc(NCC3CCCO3)c3ccccc3n2)cc1 (configuration not stated),–,-5.9,–,-7.2,–
CN1CCN(CC#CCC(O)(c2ccccc2)c2ccccc2)CC1,–,–,–,–,–
CCC(C)[C@H](NC(=O)NCc1ccco1)C(=O)O (some centres not stated),–,–,–,–,–
COc1ccccc1N1C(=N)S/C(=C\c2ccc(-c3ccccc3C(=O)O)o2)C1=O,–,–,–,–,11
CC(=O)Nc1ccc(Nc2ccc3c4c(cc(=O)n3C)-c3ccccc3C(=O)c24)cc1,–,–,–,–,–
Cc1onc(-c2ccccc2Cl)c1C(=O)NC(=S)NCC(=O)c1ccccc1,–,–,–,–,–
Cc1ccc(C)c(C(=O)COC(=O)CCCC(=O)Nc2cc(C(F)(F)F)ccc2Cl)c1,–,-7,–,–,–
CC(=O)Nc1ccc(SCC(=O)OCC(=O)NC(=O)NCCC(C)C)cc1,–,-7.35,–,–,–
CN1C(=O)c2cccc3c(S(=O)(=O)NCCc4ccccc4)ccc1c23,–,–,–,–,–
Clc1ccccc1-c1nc(-c2ccncc2)no1,–,–,–,–,–
Cc1nc(-c2cc(C#N)c(Sc3cccc(C(F)(F)F)c3)nc2C)cs1,–,–,–,–,–
CCN(CC(=O)NC(C)C)C(=O)[C@@H](NC(=O)c1ccco1)C(C)C,–,–,–,–,–
SMILES,MrgX1 ag,MrgX1 antag,RGS4 inh,RGS4 act,MrgX1 allo act
OC(COc1ccccc1Cl)CN1CCN(CC(O)COc2ccccc2Cl)CC1 (configuration not stated),–,–,–,-7.7,–
Cc1ccc(/C(O)=C2/C(=O)C(=O)N(c3ccccn3)C2c2ccc([N+](=O)[O-])cc2)cc1 (configuration not stated),–,-4.8,–,–,–
c1ccc(SSc2ccccn2)nc1,32,–,–,–,–
O=C1NC(c2ccco2)Nc2sc3c(c21)CCN(Cc1ccccc1)C3 (configuration not stated),30,–,·,·,–
CCCn1c(=O)c(C(=O)NCCc2ccc(OC)cc2)c(O)c2ccccc21,–,–,–,–,7
CC1CCN(CCOc2ccc(C(=O)c3ccccc3)cc2)CC1,–,–,–,–,–
O=C(Cc1ccccc1)Nc1ccc(C(=O)NCc2ccccc2)cc1,–,–,–,–,–
CCOc1ccc(CCNC(=O)COC(=O)c2ccc(S(C)(=O)=O)cc2)cc1OCC,–,–,–,–,–
COc1cccc(Oc2cc(NN3CCCCC3)c([N+](=O)[O-])cc2[N+](=O)[O-])c1OC,–,–,–,-9.1,–
O=C(/C=C/c1ccccc1[N+](=O)[O-])Oc1ccccc1,–,–,–,–,–
Clc1ccc(-c2cc3ccccc3nc2N2CCCC2)cc1,–,–,–,–,–
COc1ccc2c(c1)C(c1ccc(C)o1)=NNC(c1ccccc1)=N2,–,-8.4,–,–,–
CCC1=C(OC(=O)N(CC)CC)N2C(=O)OC(=NCC3CC3)[C@]2(Cc2ccccc2)[C@H]2C1=CC[C@H]1C(=O)NC(=O)[C@H]12,–,-8.1,–,–,–
C=CS(=O)(=O)c1ccc(Oc2ccc(S(=O)(=O)C=C)cc2)cc1,31,–,21,–,–
Cc1cccc(NC(=O)C2=C(O)c3ccccc3N(C)S2(=O)=O)c1,–,–,–,–,–
O=[N+]([O-])c1ccc(O)c(-c2cc(C(F)(F)F)nc(-c3ccccc3)n2)c1,–,-5.6,–,–,–
CC1(C)Oc2ccc3ccc(=O)oc3c2/C(=C/NC2CCCCC2)C1=O,–,–,–,-7.01,–
Cc1nn(C)cc1C1C2=C(CC(C)(C)CC2=O)N(c2ccccc2)C2=C1C(=O)CC(C)(C)C2,–,–,–,–,–
Oc1ccccc1C=NCCN=Cc1ccccc1O,–,–,–,–,–
Clc1cccc(COn2c(-c3ccc(Cl)cc3Cl)nc3ncccc32)c1,–,–,–,–,–
CN(C)c1cc[n+](CC(=O)Nc2ccc(Oc3ccccc3)cc2)cc1,–,–,–,-9.1,–
CC12CCC(C/C1=N/OC(=O)c1cccc([N+](=O)[O-])c1)C2(C)C (configuration not stated),–,–,–,–,9.8
CCOC(=O)CCc1c(C(=O)OCC)[nH]c(CC)c1C(=O)OCc1ccccc1,–,–,–,-7.5,–
CCC(=O)N(CCO)Cc1cc2ccc(C)c(C)c2[nH]c1=O,–,–,–,–,–
Cn1c(-c2c(N)n(-c3ccccc3)c3nc4ccccc4nc23)nc2ccccc21,–,–,–,–,–
